Measurements from ChEMBL document CHEMBL1671809, “Discovery of phosphoric acid mono-{2-[(E/Z)-4-(3,3-dimethyl-butyrylamino)-3,5-difluoro-benzoylimino]-thiazol-3-ylmethyl} ester (Lu AA47070): a phosphonooxymethylene prodrug of a potent and selective hA(2A) receptor antagonist” (J Med Chem, 2011).

Tests used:
[1] = Primary phase half life in Sprague-Dawley rat at 0.5 mg/kg, iv and 1 mg/kg, po; assay type: ADME, organism-based; conditions: in vivo
In short: (§1)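 Awake Sprague-Dawley rats carrying a carotid catheter were dosed with 0.5 mg/kg iv or 1 mg/kg po in aqueous 25% cremophore, n = 3 per route. Ten 100 μL blood samples were collected automatically over 20 h. Plasma was assayed by HTLC-MS/MS. Parameters came from a two-compartment model with first-order absorption (po) and elimination.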

[2] = Intrinsic clearance in dog hepatocytes at 0.2 uM after 60 mins; assay type: ADME, cell-based, Canis lupus familiaris, Liver, Hepatocyte; conditions: 1 h
In short: (§2)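 Pooled cryopreserved hepatocytes: human (three donors), male Sprague-Dawley rat (two donors), male beagle dog (two donors). Cells at 10^6/mL in DMEM with 5 mM HEPES, 37 C, 15 min preincubation; compound at 0.2 μM. Samples at 0-60 min, depletion by LC-MS/MS. t1/2 scaled to CLint with 120 (human, rat) or 240 (dog) million cells/g liver. n = 1.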

[3] = Tmax in Sprague-Dawley rat at 1 mg/kg, po; assay type: ADME, organism-based; design: dose 1 mg/kg, route oral; conditions: in vivo; in short: as §1
[4] = Oral bioavailability in Sprague-Dawley rat at 1 mg/kg; assay type: ADME, organism-based; conditions: in vivo; in short: as §1
[5] = Protein binding in rat serum at 1 uM after 60 mins by LC/MS-MS; assay type: ADME, cell-free; conditions: read-out: PPB (converted)
[6] = Protein binding in human serum at 1 uM after 60 mins by LC/MS-MS; assay type: ADME, cell-free; conditions: read-out: PPB (converted)
[7] = test system: Mus musculus; experiment: Reversal of haloperidol-induced hypolocomotion in po dosed NMRI mouse administered 30 mins before haloperidol challenge measured for 20 mins; assay type: functional
In short: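 Male NMRI mice (n = 8/group) were given compound po in 25% cremophor/saline, then haloperidol 0.63 mg/kg sc 30 min later. After 15 min they went into photocell activity boxes, and locomotion was recorded for 20 min. ED50 by sigmoidal fit with top 100 and bottom 0.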

[8] = species on record: Homo sapiens; experiment: Selectivity ratio of Ki for human adenosine A1 receptor to Ki for human adenosine A2A receptor
[9] = Terminal half life in Sprague-Dawley rat at 0.5 mg/kg, iv and 1 mg/kg, po; assay type: ADME, organism-based; conditions: in vivo; in short: as §1
[10] = molecular target: Cytochrome P450 2D6 (Homo sapiens, UniProt P10635); experiment: Inhibition of recombinant CYP2D6 after 45 mins; assay type: ADME
In short: (§3)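 Recombinant CYP supersomes incubated in phosphate buffer with eight compound concentrations (40-0.02 μM) and fluorogenic substrates. CYP1A2: 7-ethoxy-3-cyanocoumarin 10 μM, 28 min. CYP2C19: same substrate 50 μM, 45 min. CYP2D6: AMMC 3 μM, 45 min. CYP3A4: resorufin benzyl ether 100 μM, 30 min. Fluorescent metabolite read; IC50 relative to uninhibited controls.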

[11] = Ratio of drug level whole brain to plasma in abcb1a-deficient mouse at 1 mg/kg, po after 50 mins
[12] = test system: Hepatocyte; experiment: Intrinsic clearance in rat hepatocytes at 0.2 uM after 60 mins; assay type: ADME, cell-based, Liver; conditions: 1 h; in short: as §2
[13] = test system: Rattus norvegicus; experiment: Cmax in Sprague-Dawley rat at 1 mg/kg, po; assay type: ADME, organism-based; design: dose 1 mg/kg, route oral; conditions: in vivo; in short: as §1
[14] = Protein binding in dog serum at 1 uM after 60 mins by LC/MS-MS; assay type: ADME, cell-free, Canis lupus familiaris; conditions: read-out: PPB (converted)
[15] = test system: Hepatocyte; experiment: Intrinsic clearance in human hepatocytes at 0.2 uM after 60 mins; assay type: ADME, cell-based, Liver; conditions: 1 h; in short: as §2
[16] = molecular target: Cytochrome P450 2C19 (Homo sapiens, UniProt P33261); experiment: Inhibition of recombinant CYP2C19 after 45 mins; assay type: ADME; in short: as §3
[17] = Apparent permeability from apical to basolateral side in human Caco2 cells at 1 uM after 21 to 28 days; assay type: ADME, cell-based; conditions: caco-2
In short: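 Caco-2 cells grown 21-28 days on permeable filters. A 2 mM DMSO stock was diluted into Hanks-HEPES pH 7.4. Dosing solution went into the apical (A-B) or basolateral (B-A) chamber, and the opposite chamber was sampled over 240 min with buffer replacement. Efflux ratio = Papp,B-A/Papp,A-B. Mean ± SD, n = 3.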

[18] = molecular target: Cytochrome P450 3A4 (Homo sapiens, UniProt P08684); experiment: Inhibition of recombinant CYP3A4 after 30 mins; assay type: ADME
In short: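 Recombinant CYP supersomes incubated in phosphate buffer with eight compound concentrations (40-0.02 μM) and fluorogenic substrates. CYP3A4: resorufin benzyl ether 100 μM, 30 min. Fluorescent metabolite read; IC50 relative to uninhibited controls.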

Cytochrome P450 2C19, sequence (P33261 whole entry): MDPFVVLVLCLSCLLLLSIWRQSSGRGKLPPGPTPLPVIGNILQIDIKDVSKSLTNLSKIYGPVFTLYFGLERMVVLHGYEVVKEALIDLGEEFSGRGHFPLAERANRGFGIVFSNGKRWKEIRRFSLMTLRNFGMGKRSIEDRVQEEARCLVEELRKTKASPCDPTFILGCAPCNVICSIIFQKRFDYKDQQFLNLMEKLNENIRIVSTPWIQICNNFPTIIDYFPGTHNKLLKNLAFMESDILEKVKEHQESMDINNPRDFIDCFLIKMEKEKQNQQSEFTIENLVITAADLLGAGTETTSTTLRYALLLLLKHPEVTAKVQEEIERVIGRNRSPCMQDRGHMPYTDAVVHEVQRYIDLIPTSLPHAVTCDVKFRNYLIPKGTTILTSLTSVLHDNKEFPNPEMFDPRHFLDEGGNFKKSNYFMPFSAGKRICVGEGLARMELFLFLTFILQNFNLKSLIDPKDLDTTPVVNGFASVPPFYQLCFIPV
Cytochrome P450 2D6, sequence (P10635 whole entry): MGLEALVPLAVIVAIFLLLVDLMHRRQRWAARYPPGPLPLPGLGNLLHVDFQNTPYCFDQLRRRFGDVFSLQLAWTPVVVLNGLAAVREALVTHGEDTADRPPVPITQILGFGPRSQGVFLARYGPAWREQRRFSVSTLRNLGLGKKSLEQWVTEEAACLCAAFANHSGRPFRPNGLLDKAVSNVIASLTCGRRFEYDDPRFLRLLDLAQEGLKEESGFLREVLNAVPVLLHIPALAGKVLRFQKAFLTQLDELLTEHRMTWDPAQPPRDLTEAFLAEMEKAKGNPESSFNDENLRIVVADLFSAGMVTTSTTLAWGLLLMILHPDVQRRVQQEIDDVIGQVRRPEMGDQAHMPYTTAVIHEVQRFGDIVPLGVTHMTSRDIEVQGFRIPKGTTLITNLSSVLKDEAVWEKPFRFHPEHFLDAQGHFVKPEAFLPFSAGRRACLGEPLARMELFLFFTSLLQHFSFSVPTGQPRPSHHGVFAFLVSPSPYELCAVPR
Cytochrome P450 3A4, sequence (P08684 whole entry): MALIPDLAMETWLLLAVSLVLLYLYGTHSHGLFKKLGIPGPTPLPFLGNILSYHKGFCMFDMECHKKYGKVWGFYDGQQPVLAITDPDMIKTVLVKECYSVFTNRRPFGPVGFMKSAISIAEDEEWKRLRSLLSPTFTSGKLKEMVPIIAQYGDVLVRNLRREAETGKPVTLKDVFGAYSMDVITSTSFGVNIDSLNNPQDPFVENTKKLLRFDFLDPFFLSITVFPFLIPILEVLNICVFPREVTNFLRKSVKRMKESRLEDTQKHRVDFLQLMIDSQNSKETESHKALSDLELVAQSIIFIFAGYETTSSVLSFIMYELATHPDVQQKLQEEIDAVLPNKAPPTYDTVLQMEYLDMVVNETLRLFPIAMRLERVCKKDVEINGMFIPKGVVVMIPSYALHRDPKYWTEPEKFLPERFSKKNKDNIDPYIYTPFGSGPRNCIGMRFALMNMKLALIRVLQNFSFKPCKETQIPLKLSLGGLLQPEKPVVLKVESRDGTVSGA

- half-life [1]: 1.2 h
- CL [2]: 346 mL/min
- Tmax [3]: 0.5 h
- bioavailability [4]: 88%
- fraction unbound at 1 h, 1 µM [5]: 0.03
- fraction unbound at 1 h, 1 µM [6]: 0.15
- Ratio Ki [8]: 69
- half-life [9]: 7.8 h
- IC50 [10]: > 40 µM
- Kp at 50 min [11]: 0.8
- CL [12]: 12 mL/min
- Cmax [13]: 878 ng/mL
- fraction unbound at 1 h, 1 µM [14]: 0.13
- CL [15]: 600 mL/min
- IC50 [16]: > 40 µM
- Papp A→B at 1 µM [17]: 88 ×10⁻⁶ cm/s
- IC50 [18]: > 40 µM
Structure (SMILES): CC(C)(C)CC(=O)Nc1c(F)cc(C(=O)Nc2nccs2)cc1F
- Activity [7]: Dose-dependent effect
- ED50 [7]: 0.5 mg/kg
